Assay outcomes from PubChem.
PHOSPHO1 inh = PHOSPHO1 (human) inhibition. recombinant PHOSPHO1, absorbance phosphatase assay. inhibition, % at 13.3 µM. hit rate 1.1% among 290,000; in the data active = inhibition above about 60%
HMGR II inh = blocks class II HMG-CoA reductase of Enterococcus faecalis; inhibition, % at 10 µM; purified E. faecalis HMGR, NADPH absorbance 340 nm kinetic; hit rate 0.41% among 190,000;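 active = inhibition above a set limit, the median over all tested compounds plus 3 SD, cut at about 9.5% in these data; inconclusive = no clear call, values can overlap the other calls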;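 also: enzyme runs in reverse so mevalonate oxidation gives rising NADPH absorbance; 0% = complete reaction with DMSO and 100% = background rate lacking mevalonate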
Runt-SMMHC FRET = Runt domain-CBFb-SMMHC interaction inhibition; Q01196+Q13951; Cerulean-Runt/Venus-CBFb-SMMHC FRET ratio 530/480, 1 h; inhibition, % at 20 µM; hit rate 0.74% among 220,000; AID 1434;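 active = mean inhibition across duplicate retests at 20 µM reaching about 50%, limit read from the data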;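 also: 0% = DMSO wells and 100% = wells with excess untagged CBFb-SMMHC; inhibitors lower the FRET ratio by blocking Runt binding to CBFb-SMMHC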
Target sequence (Q01196 whole entry, looked up, the tested form may be a part): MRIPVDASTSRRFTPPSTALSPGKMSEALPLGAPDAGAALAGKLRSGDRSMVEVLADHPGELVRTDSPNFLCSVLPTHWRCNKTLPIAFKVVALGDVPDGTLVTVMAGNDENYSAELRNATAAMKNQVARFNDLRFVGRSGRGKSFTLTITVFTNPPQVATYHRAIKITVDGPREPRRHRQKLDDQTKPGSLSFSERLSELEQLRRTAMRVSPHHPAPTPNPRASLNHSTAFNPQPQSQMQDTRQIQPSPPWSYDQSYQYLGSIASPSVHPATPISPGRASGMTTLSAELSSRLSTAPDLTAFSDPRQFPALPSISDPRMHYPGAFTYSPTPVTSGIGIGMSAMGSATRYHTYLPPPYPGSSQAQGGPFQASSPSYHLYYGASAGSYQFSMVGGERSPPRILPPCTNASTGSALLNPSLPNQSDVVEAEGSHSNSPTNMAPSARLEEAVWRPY
Target sequence (Q13951 whole entry, looked up, the tested form may be a part): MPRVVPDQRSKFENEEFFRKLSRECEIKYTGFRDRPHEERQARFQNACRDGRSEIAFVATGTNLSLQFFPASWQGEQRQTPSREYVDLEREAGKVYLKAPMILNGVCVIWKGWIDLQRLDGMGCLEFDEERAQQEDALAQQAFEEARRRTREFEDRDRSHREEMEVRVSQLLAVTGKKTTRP
Runt-CBFb FRET = blocks binding of human RUNX1 Runt domain to CBFb; inhibition, % at 20 µM; Q01196+Q13951; hit rate 0.46% among 220,000; AID 1496; Cerulean-Runt/Venus-CBFb FRET ratio 530/480, 1 h;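 active = inhibition over about 50% at 20 µM in the single-dose screen, limit read from the data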;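 also: 0% = DMSO wells and 100% = excess unlabeled CBFb competitor control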
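test system = Cerulean-tagged RUNX1 Runt domain (FRET donor) fusion protein | reagent = Venus-CBFb binding partner, 100 nM | incubation = protein complex preformed 1 h, compound exposure 1 h, room temperature, dark | detection = FRET fluorescence | read-out basis = loss of energy transfer signal | controls = 5 µM unlabeled CBFb as full-inhibition high control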
RanGTP-Impb inh = inhibitors of RanGTP-importin-beta interaction, primary screen, biochemical, FRET, CFP-Ran, YFP-importin-beta, homogeneous | cell-free CFP-Ran/YFP-importin-beta FRET ratio | inhibition, % (concentration not given with the values) | hit rate 1.1% among 300,000 | AID 2216;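 active = more than half of the replicate wells show a fall in the fluorescence ratio signal beyond about 16%, limit read from the data, passing the limit was not always enough; inconclusive = exactly half of the replicate wells pass the set limit; inactive = fewer than half of replicates pass the limit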;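 also: 0% = DMSO wells and 100% = Ran loaded with GDP instead of GTP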
Wee1 stabilizer = human Wee1 degradation inhibition, primary screen; P30291; HeLa Luc-Wee1K328M stability, luciferase luminescence; 100% = proteasome inhibitor MG132 effect; reporter increase, % at 5 µM; hit rate 1.2% among 220,000; AID 1321;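 active = activation above the mean of all tested compounds plus 3 SD, set per screening run, cut at about 8.8% in these data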;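 also: cells exposed to compound for 20 h before luminescence read; 0% = DMSO alone and 100% = MG132 at 30 µM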
Wee1 degr conf = human Wee1 degradation inhibition, confirmation; shares compounds with Wee1 stabilizer; HeLa Luc-Wee1K328M degradation, luminescence; vehicle 0%, proteasome-blocked wells 100%; activation, % at 5 µM; hit rate 4% among 1,100; AID 1410; in the data active = activation above about 8.9%
Starred values were filed as active, the others as inactive; ? = inconclusive; nt = not tested or not shown. Hits are enriched below; roughly 3.4% of the tested compounds scored in any of these assays.

SMILES	PHOSPHO1 inh	HMGR II inh	Runt-SMMHC FRET	Runt-CBFb FRET	RanGTP-Impb inh	Wee1 stabilizer	Wee1 degr conf
CCOC(=O)C1CCCN(C(=O)CCNC(=O)Cn2ccc3ccccc3c2=O)C1 (centres undefined)	23.3	nt	nt	nt	7.3	nt	nt
O=C(N=Nc1c(O)[nH]c2ccc(Br)cc12)c1ccccc1-n1cccc1	4.8	-4.5	-1.3	-0.4	0.6	11.8*	21.1*
Cn1cccc1/C=N/n1c(-c2ccc(Cl)cc2Cl)n[nH]c1=S	76.6*	1.4	10.7	13.4	-0.7	0.1	nt
O=C/C(=C\Nc1ccc(Cl)cn1)c1nc2cc(Cl)ccc2o1	21.3	3.3	-39.6	-19.1	7.7	-1.8	nt
COc1ccccc1N1CCN(CC(O)COc2ccc3c(C)cc(=O)oc3c2)CC1 (centres undefined)	-10.4	-5.9	-0.7	-3.3	3.7	16.7*	-0.4
COc1ccc(C2CC(c3ccc(C)o3)=NN2C(C)=O)cc1 (centres undefined)	-6.9	-2.1	2.7	-1.0	7.0	11.8*	1.2
O=[N+]([O-])c1ccc(Sc2cccc3cccnc23)c([N+](=O)[O-])c1	87.4*	-0.6	-1.0	6.6	nt	15.9*	-1.5
CN(Cc1cc2ccccc2[nH]c1=O)S(C)(=O)=O	-14.5	0.5	-4.3	0.4	-1.1	13.2*	-1.4
O=C(Nc1ccc(Cl)cn1)C1COc2ccccc2O1 (centres undefined)	12.5	1.7	nt	nt	-0.8	19.4*	1.3
COc1ccc(S(=O)(=O)N2CCN(CC(=O)Nc3ccc(F)c(F)c3)CC2)cc1	17.6	3.4	2.5	-0.1	3.9	12.1*	0.6
CC(C)(CNC(=O)c1cc2c(s1)CCCC2)N1CCOCC1	nt	nt	nt	nt	8.3	nt	nt
O=C(Nc1cc(S(=O)(=O)N2CCCC2)ccc1OCC(F)(F)F)c1ccccc1F	0.6	1.8	2.4	-2.4	3.8	13.1*	3.0
Cc1cc(OCCCCN2C(=O)NC(C)(C)C2=O)ccc1[N+](=O)[O-]	29.5	1.7	-0.2	-1.3	3.6	1.5	nt
Cc1n[nH]c(=S)c2nn(-c3ccccc3)c(C)c12	16.2	-4.6	0.0	nt	-35.4	-2.5	nt
Cc1ccc(NC(=S)N2CCC(NC(=O)c3ccc(F)cc3)CC2)cc1C	12.0	nt	nt	nt	0.0	nt	nt
O=C(O)Cn1cc(C(=S)N2CCOCC2)c2ccccc21	88.2*	-1.2	7.4	34.3	1.1	1.4	nt
CNC(=O)c1c(Cl)cnn1-c1ccc(F)cc1	41.2	-2.1	-1.8	-0.1	-2.3	13.4*	2.6
COc1cc(C(C)=O)ccc1OC(=O)c1cc2cccc(OC)c2oc1=O	8.3	-1.7	-2.4	-1.2	2.0	53.3*	2.8
CS(=O)(=O)CCC(C(=O)Nc1ccc2c(c1)OCO2)N1Cc2ccccc2C1=O (centres undefined)	24.2	nt	nt	nt	2.9	nt	nt
Cc1ccc(OCC(=O)NCCCNC(=O)c2cccnc2)cc1	17.4	nt	nt	nt	1.0	nt	nt
Cc1occc1C(=O)N/N=C/C(Br)=C\c1ccccc1	8.3	nt	-1.4	1.1	-1.8	28.0*	4.7
Cc1cc(C)c(OCCCNC2CCCC2)c(Br)c1	13.8	nt	nt	nt	-2.7	nt	nt
COc1ccc(C(=O)N=c2sc3c(C)ccc(OC)c3n2C)cc1OC	3.4	nt	-4.7	-2.4	1.7	12.3*	8.2
Cc1c(NC(=S)NC(C)(C)C)c(=O)n(-c2ccccc2)n1C	21.4	-3.0	-2.1	1.6	-1.0	13.7*	-1.6
CCC(C(=O)Nc1nccs1)c1ccccc1 (centres undefined)	0.7	0.1	0.1	-3.1	0.5	17.4*	0.6
CN(C)/C=C1\NC(=S)N(c2ccc(Cl)cc2)C1=O	28.2	-3.0	0.1	2.6	2.6	3.9	nt
O=c1oc2c3c4c(cc2s1)CCCN4CCC3	32.0	-2.1	-33.1	10.1	-8.3	-0.1	nt
